The nature of data set [1]: folding enthalpy; higher = less favourable; fluorescence melt of hairpins on a sequencing array, two-state fit. Conditions: sodium 0.088 M. In short, it runs like this: (§1)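 Melting temperature and folding enthalpy were obtained by bootstrapped two-state fitting. Fits used Cy3 fluorescence of library hairpins with annealed Cy3 and quencher oligos on a sequenced MiSeq flow cell, imaged in 50 mM Na-HEPES pH 8.0, 25 mM NaCl in 2.5 °C steps up to 60 °C and normalised to pre-quench Cy3 and control constructs. Four replicates were combined by inverse-variance weighting, and fitted temperatures were raised by 9.35 °C to match UV melts.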

The nature of data set [2]: melting temperature; fluorescence melt of hairpins on a sequencing array, two-state fit, raised by 9.35 °C to match UV melts. The conditions noted are these: sodium 0.088 M. In short, it runs like this: as §1

From the array DNA melting data of Ke et al. (doi:10.1101/2024.01.08.574731) come the findings set out here.

For the sequence GGTCTAGGAAACCAGACC (((((.(....).))))), the folding enthalpy in data set [1] was -35.1 kcal/mol. The Tm in data set [2] came out at 45 °C.
The like results for GGTCTAGGAAACTAGACC (((((((....))))))) were, in that order, -47.7 kcal/mol and 60.5 °C.
The matching figures for GGTCTCGAAAGAGAAACC ((((((....)))..))): -21.5 kcal/mol and 34.7 °C.
The matching figures for GGTCTCGAAAGAGCAACC ((((((....)))..))): -14.2 kcal/mol and 34.5 °C.
On to GGTCTCGAAAGAGCCACC ((((((....)))..))), for which the folding enthalpy in data set [1] is -14.8 kcal/mol. Besides, the Tm in data set [2] worked out at 43.3 °C.
The matching figures for GGTCTCGAAAGAGGAACC ((((((....)))..))): -16.9 kcal/mol and 35.1 °C.
As to GGTCTCGGAAACGAGATC (.(((((....))))).), in data set [1], the folding enthalpy was -38.2 kcal/mol. In addition, in data set [2], the Tm turned out to be 52.1 °C.
In the case of GGTCTGGCGAAAGCCACC (((..(((....)))))), the folding enthalpy in data set [1] is -7.45 kcal/mol. In data set [2], the Tm came to 27.1 °C.
With GGTCTTGGAAACAAGGTC (..((((....))))..), in data set [1], the folding enthalpy is -12 kcal/mol. The Tm in data set [2] worked out at 30.4 °C.
The matching figures for GGTGAACGAAAGTTAACC (((.(((....))).))): -34.1 kcal/mol and 49.2 °C.
In the case of GGTGAAGGAAACTTCGCC ((.((((....)))).)), in data set [1], the folding enthalpy is -45.2 kcal/mol. In addition, in data set [2], the Tm came out at 52.6 °C.
The matching figures for GGTGAAGGAAACTTCGTC (..((((....))))..): -12 kcal/mol and 26.6 °C.
Regarding GGTGACCGAAAGGTTACC (((.(((....))).))), in data set [1], the folding enthalpy is -40 kcal/mol. The Tm in data set [2] turned out to be 60.5 °C.
The matching figures for GGTGACGAAAGTCAGACC ((((((....)))..))): -14.6 kcal/mol and 44.6 °C.
As for GGTGACGAAAGTCATACC ((((((....)))..))), the folding enthalpy in data set [1] is -13.6 kcal/mol. The Tm in data set [2] is 40.7 °C.
Take GGTGACGAAAGTCGACC ((((((....))).))): the folding enthalpy in data set [1] is -23.1 kcal/mol. Also, in data set [2], the Tm stood at 53.4 °C.
On to GGTGACGAAAGTCGGACC ((((((....)))..))), for which, in data set [1], the folding enthalpy is -15.8 kcal/mol. Also, the Tm in data set [2] was found to be 42.1 °C.
The like results for GGTGACGAAAGTCTAACC ((((((....)))..))) were, in that order, -18.2 kcal/mol and 42.2 °C.
The like results for GGTGAGAAATCACC (((((....))))) were, in that order, -27.6 kcal/mol and 51 °C.
As for GGTGAGCGAAAGCTTACC (((.(((....))).))), the folding enthalpy in data set [1] is -26.7 kcal/mol. The Tm in data set [2] was determined as 59.3 °C.
The matching figures for GGTGAGGGAAACTTCGCC ((.((.(....).)).)): -23.7 kcal/mol and 35.7 °C.
The like results for GGTGATACGAAAGTAACC (((..(((....)))))) were, in that order, -11.7 kcal/mol and 33.6 °C.
The like results for GGTGATCCGAAAGGAACC (((..(((....)))))) were, in that order, -18.7 kcal/mol and 33.2 °C.
Regarding GGTGATGGAAACATCGCC ((.((((....)))).)), the folding enthalpy in data set [1] was -45.2 kcal/mol. Besides, the Tm in data set [2] amounted to 55.6 °C.
The matching figures for GGTGCCCGAAAGGGACC (((.(((....)))))): -21.5 kcal/mol and 58.1 °C.
The matching figures for GGTGCCGAAAGGCATACC ((((((....)))..))): -11.6 kcal/mol and 48.2 °C.
Take GGTGCCGAAAGGCCTACC ((((((....)))..))): in data set [1], the folding enthalpy was -10.7 kcal/mol. The Tm in data set [2] is 39.6 °C.
The matching figures for GGTGCGGGAAACCGTACC (((.(((....))).))): -44.7 kcal/mol and 58.1 °C.
For GGTGCGGGAAACCGTGCC ((..(((....)))..)), in data set [1], the folding enthalpy was -46.1 kcal/mol. For the same sequence, in data set [2], the Tm worked out at 53.1 °C.
The like results for GGTGCTGGAAACAGCGTC (..((((....))))..) were, in that order, -12.8 kcal/mol and 41 °C.
For GGTGGACGAAAGTCAACC (((.(((....))).))), the folding enthalpy in data set [1] was -40.3 kcal/mol. In addition, in data set [2], the Tm is 56.6 °C.
The like results for GGTGGACGAAAGTCACC (((.(((....)))))) were, in that order, -25.5 kcal/mol and 55.3 °C.
Turning to GGTGGCCGAAAGGCAACC (((.(((....))).))), in data set [1], the folding enthalpy was -28.1 kcal/mol. In data set [2], the Tm was determined as 66.5 °C.
The like results for GGTGGCCGAAAGGCGACC (((.(((....))).))) were, in that order, -30.2 kcal/mol and 66.2 °C.
The matching figures for GGTGGCGAAAGCCACACC ((((((....)))..))): -6.43 kcal/mol and 60 °C.
The like results for GGTGGCGAAAGCCGGACC ((((((....)))..))) were, in that order, -12.1 kcal/mol and 46.8 °C.
Consider GGTGGCGAAAGCCTAACC ((((((....)))..))), for which, in data set [1], the folding enthalpy is -16.5 kcal/mol. In addition, the Tm in data set [2] turned out to be 43.7 °C.
